{"source": "ChEMBL document CHEMBL3108756", "about": "“Evaluation of aminohydantoins as a novel class of antimalarial agents” (ACS Med Chem Lett, 2014)", "key": {"Plasmepsin V": {"target": "Plasmepsin V (Plasmodium falciparum (isolate 3D7), UniProt Q8I6Z5)", "sequence (Q8I6Z5 whole entry)": "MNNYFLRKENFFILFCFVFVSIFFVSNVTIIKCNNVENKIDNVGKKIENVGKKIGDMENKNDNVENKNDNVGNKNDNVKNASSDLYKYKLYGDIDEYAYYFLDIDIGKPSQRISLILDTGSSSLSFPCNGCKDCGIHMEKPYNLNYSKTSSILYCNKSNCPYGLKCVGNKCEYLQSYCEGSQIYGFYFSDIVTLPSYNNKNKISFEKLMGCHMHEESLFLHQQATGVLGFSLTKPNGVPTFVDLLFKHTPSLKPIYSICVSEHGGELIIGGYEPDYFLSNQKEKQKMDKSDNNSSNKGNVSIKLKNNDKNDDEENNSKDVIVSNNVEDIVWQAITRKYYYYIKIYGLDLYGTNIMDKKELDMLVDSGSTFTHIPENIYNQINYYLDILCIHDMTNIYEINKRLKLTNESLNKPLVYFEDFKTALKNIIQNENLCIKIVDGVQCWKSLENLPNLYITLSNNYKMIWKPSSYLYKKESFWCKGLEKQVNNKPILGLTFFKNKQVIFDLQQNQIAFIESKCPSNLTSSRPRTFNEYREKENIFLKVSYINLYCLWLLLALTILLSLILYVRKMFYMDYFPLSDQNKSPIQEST", "assay": "(§1) Inhibition of Plasmodium falciparum […] plasmepsin-5 using DABCYL-GNKRTLAQKQG-EDANS as substrate measured every 15 mins of 75 mins by fluorescence assay"}, "Plasmodium falciparum [1]": {"system": "Plasmodium falciparum", "assay": "Antimalarial activity against Plasmodium falciparum", "type": "functional, organism-based"}, "Plasmodium falciparum [2]": {"system": "Plasmodium falciparum", "assay": "Antimalarial activity against chloroquine-sensitive Plasmodium falciparum 3D7 infected in […] after 72 hrs by SYBR Green I-based fluorescence method", "type": "functional, organism-based", "conditions": "3D7, 72 h"}, "Liver microsome [3]": {"system": "Liver microsome", "assay": "Metabolic stability in rat liver microsomes at 1 uM after 5 to 30 mins", "type": "ADME"}, "[4]": {"target": "Plasmepsin V (Plasmodium falciparum (isolate 3D7)) (UniProt Q8I6Z5)", "sequence (Q8I6Z5 whole entry, looked up)": "as the sequence (Q8I6Z5 whole entry) above", "assay": "as §1"}, "Plasmodium chabaudi [5]": {"system": "Plasmodium chabaudi", "assay": "Antimalarial activity against Plasmodium chabaudi ASS infected in NIH mouse assessed as inhibition of parasitemia at 100 mg/kg, po qd for 4 days", "type": "functional", "conditions": "96 h", "procedure,_shortened": "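Mice infected with P. chabaudi were given oral doses once daily for four days, starting four hours after infection. Parasitemia was read on Day 4 postinoculation and expressed as percent inhibition of parasitemia.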"}, "Cytochrome P450 2C19": {"target": "Cytochrome P450 2C19 (Homo sapiens, UniProt P33261)", "sequence (P33261 whole entry)": "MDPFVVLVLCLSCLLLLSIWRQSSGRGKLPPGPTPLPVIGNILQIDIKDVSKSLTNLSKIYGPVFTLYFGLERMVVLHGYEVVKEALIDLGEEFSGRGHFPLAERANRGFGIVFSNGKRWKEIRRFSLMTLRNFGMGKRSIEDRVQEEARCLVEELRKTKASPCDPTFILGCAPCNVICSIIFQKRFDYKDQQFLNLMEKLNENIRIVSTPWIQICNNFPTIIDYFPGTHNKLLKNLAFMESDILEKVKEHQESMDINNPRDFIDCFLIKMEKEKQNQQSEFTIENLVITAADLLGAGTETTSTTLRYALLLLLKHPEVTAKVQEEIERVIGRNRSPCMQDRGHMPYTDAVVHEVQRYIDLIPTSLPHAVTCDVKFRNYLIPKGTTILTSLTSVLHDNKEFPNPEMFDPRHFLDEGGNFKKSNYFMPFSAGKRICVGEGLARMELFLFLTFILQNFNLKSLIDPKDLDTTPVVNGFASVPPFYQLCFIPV", "assay": "Inhibition of human recombinant CYP2C19 after 30 mins", "type": "ADME", "conditions": "recombinant enzyme, 0.5 h"}, "Cytochrome P450 3A4": {"target": "Cytochrome P450 3A4 (Homo sapiens, UniProt P08684)", "sequence (P08684 whole entry)": "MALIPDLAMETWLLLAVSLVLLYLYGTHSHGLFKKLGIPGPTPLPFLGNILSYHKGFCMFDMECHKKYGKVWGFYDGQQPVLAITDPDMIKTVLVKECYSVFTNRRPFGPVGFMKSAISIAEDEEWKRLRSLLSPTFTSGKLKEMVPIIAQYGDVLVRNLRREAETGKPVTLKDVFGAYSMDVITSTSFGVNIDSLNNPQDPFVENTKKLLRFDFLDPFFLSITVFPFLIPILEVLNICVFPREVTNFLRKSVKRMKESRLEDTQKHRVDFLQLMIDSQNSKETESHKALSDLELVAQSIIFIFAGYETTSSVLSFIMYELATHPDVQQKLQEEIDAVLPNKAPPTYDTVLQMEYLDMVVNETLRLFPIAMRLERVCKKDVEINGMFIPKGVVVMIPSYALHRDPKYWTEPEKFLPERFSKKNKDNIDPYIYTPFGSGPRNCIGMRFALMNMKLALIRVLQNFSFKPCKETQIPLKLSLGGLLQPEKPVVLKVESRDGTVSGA", "assay": "Inhibition of human recombinant CYP3A4 after 30 mins", "type": "ADME", "conditions": "recombinant enzyme, 0.5 h"}, "Plasmodium falciparum [6]": {"system": "Plasmodium falciparum", "assay": "Antimalarial activity against chloroquine and pyrimethamine-resistant Plasmodium falciparum Dd2 infected in […] after 48 hrs by SYBR Green I-based fluorescence method", "type": "functional", "conditions": "Dd2, 48 h"}, "Cytochrome P450 2C9": {"target": "Cytochrome P450 2C9 (Homo sapiens, UniProt P11712)", "sequence (P11712 whole entry)": "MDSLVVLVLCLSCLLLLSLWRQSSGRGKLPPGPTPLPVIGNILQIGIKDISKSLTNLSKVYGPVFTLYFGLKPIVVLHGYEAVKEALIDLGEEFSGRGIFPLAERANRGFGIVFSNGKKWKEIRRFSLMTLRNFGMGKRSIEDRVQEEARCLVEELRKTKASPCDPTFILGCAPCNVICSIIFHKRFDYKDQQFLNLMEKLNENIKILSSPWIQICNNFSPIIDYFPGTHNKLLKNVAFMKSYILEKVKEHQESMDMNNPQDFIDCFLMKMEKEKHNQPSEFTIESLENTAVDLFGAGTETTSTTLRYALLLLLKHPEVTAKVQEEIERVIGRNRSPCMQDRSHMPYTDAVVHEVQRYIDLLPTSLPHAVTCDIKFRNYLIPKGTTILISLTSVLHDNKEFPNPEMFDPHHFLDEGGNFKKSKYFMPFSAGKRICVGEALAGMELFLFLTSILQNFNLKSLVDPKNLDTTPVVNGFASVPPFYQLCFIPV", "assay": "Inhibition of human recombinant CYP2C9 after 30 mins", "type": "ADME", "conditions": "recombinant enzyme, 0.5 h"}, "[7]": {"assay": "Selectivity ratio of IC50 for human cathepsin D to IC50 for Plasmodium falciparum plasmepsin-2"}, "Plasmodium chabaudi [8]": {"system": "Plasmodium chabaudi", "assay": "Antimalarial activity against Plasmodium chabaudi ASS infected in NIH mouse assessed as inhibition of parasitemia at 150 to 300 mg/kg, po qd for 4 days", "type": "functional", "conditions": "dose mg/kg 150-300"}, "Plasmodium falciparum [9]": {"system": "Plasmodium falciparum", "assay": "Antimalarial activity against chloroquine-sensitive Plasmodium falciparum 3D7 infected in […] after 48 hrs by SYBR Green I-based fluorescence method", "type": "functional, organism-based"}, "[10]": {"assay": "Selectivity ratio of IC50 for human cathepsin E to IC50 for Plasmodium falciparum plasmepsin-2"}, "[11]": {"assay": "Metabolic stability in mouse liver microsomes at 1 uM after 5 to 30 mins", "type": "ADME, Microsome"}, "Cytochrome P450 2D6": {"target": "Cytochrome P450 2D6 (Homo sapiens, UniProt P10635)", "sequence (P10635 whole entry)": "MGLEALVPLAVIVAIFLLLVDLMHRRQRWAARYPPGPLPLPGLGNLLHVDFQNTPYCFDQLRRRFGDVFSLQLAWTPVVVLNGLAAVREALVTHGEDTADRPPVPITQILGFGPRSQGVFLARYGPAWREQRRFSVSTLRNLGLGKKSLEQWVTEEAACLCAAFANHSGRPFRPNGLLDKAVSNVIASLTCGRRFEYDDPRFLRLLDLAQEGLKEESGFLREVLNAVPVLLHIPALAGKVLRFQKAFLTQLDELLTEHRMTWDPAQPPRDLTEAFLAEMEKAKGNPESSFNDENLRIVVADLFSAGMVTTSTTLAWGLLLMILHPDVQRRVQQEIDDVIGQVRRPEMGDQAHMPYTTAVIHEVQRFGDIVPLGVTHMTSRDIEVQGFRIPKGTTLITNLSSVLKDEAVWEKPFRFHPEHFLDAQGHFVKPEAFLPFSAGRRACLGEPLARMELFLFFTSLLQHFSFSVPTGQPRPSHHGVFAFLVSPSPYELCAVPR", "assay": "Inhibition of human recombinant CYP2D6 after 30 mins", "type": "ADME", "conditions": "recombinant enzyme, 0.5 h"}, "Liver microsome [12]": {"system": "Liver microsome", "assay": "Metabolic stability in human liver microsomes at 1 uM after 5 to 30 mins", "type": "ADME"}, "HepG2": {"system": "HepG2", "assay": "Cytotoxicity against human HepG2 cells after 72 hrs", "type": "cell-based", "conditions": "hepg2, 72 h"}, "Mus musculus": {"system": "Mus musculus", "assay": "Toxicity in Plasmodium chabaudi ASS infected NIH mouse assessed as survival at 10 to 300 mg/kg, po qd for 4 days", "type": "organism-based", "design": "dose 10-300 mg/kg, route oral", "conditions": "in vivo, 96 h"}, "Cytochrome P450 1A2": {"target": "T1, Cytochrome P450 1A2 (Homo sapiens, UniProt P05177)", "T1 sequence (P05177 whole entry)": "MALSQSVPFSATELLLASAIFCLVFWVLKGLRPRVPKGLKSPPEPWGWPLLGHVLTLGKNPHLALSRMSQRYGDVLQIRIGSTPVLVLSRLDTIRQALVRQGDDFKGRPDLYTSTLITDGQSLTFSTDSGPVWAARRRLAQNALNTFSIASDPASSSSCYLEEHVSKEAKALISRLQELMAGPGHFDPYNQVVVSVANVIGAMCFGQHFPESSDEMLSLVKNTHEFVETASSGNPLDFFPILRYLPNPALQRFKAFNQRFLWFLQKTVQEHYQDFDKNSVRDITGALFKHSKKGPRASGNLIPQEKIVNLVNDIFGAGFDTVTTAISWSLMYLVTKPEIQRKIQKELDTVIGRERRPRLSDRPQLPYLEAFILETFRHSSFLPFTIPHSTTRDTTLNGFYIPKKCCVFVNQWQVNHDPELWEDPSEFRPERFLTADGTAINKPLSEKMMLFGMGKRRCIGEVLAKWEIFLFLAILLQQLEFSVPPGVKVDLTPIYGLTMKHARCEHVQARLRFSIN", "assay": "Inhibition of human recombinant CYP1A2 after 30 mins", "type": "ADME", "conditions": "recombinant enzyme, 0.5 h"}, "[13]": {"assay": "Selectivity ratio of IC50 for human BACE1 to IC50 for Plasmodium falciparum plasmepsin-2"}}, "note": "Active and inactive are the calls of the source. The calls are words filed in the database; no cut-off is given here.", "data": [{"smiles": "CCC(CN1C(=N)NC(c2ccccc2)(c2ccccc2)C1=O)c1ccccc1", "note": "(racemic)", "values": [{"measurement": "IC50", "setting": "Plasmepsin V", "result": 977, "unit": "nM"}, {"measurement": "IC50", "setting": "Plasmodium falciparum [1]", "result": 140, "unit": "nM"}, {"measurement": "IC50", "setting": "Plasmodium falciparum [2]", "result": 2760, "unit": "nM"}]}, {"smiles": "COc1ccc(C2(c3ccc(OC)cc3)NC(=N)N(C3CCCCC3)C2=O)cc1", "values": [{"measurement": "Stability", "setting": "Liver microsome [3]", "result": "Stable"}, {"measurement": "inhibition", "setting": "[4]", "result": "inactive"}, {"measurement": "inhibition in vivo at 100 mg/kg", "setting": "Plasmodium chabaudi [5]", "result": 89, "unit": "%"}, {"measurement": "inhibition (INH)", "setting": "Cytochrome P450 2C19", "result": "Not Active"}, {"measurement": "inhibition (INH)", "setting": "Cytochrome P450 3A4", "result": "Active"}, {"measurement": "IC50", "setting": "Plasmodium falciparum [6]", "result": 480, "unit": "nM"}, {"measurement": "inhibition (INH)", "setting": "Cytochrome P450 2C9", "result": "Not Active"}, {"measurement": "Ratio IC50", "setting": "[7]", "result": "> 1000"}, {"measurement": "inhibition (INH)", "setting": "Plasmodium chabaudi [8]", "result": 100, "unit": "%"}, {"measurement": "inhibition", "setting": "Plasmodium falciparum [9]", "result": "Active"}, {"measurement": "Ratio IC50", "setting": "[10]", "result": 300}, {"measurement": "IC50", "setting": "Plasmodium falciparum [2]", "result": 463, "unit": "nM"}, {"measurement": "Stability", "setting": "[11]", "result": "Stable"}, {"measurement": "inhibition (INH)", "setting": "Cytochrome P450 2D6", "result": "Not Active"}, {"measurement": "Stability", "setting": "Liver microsome [12]", "result": "Stable"}, {"measurement": "Activity", "setting": "HepG2", "result": "Toxic"}, {"measurement": "Activity", "setting": "Mus musculus", "result": "Non-toxic"}, {"measurement": "inhibition (INH)", "setting": "Cytochrome P450 1A2", "result": "Not Active"}, {"measurement": "Ratio IC50", "setting": "[13]", "result": "> 1000"}]}]}
